The values below come from ChEMBL document CHEMBL1132279, “Axially chiral 1,7-naphthyridine-6-carboxamide derivatives as orally active tachykinin NK(1) receptor antagonists: synthesis, antagonistic activity, and effects on bladder functions” (J Med Chem, 1999).

Each structure is given as a SMILES string. “And” between values parts separate entries of the source, which are not always exact repeats. Equal values may be shown once.

For experiment [1], the system named is Cavia porcellus. Put plainly: Shut down time of distension induced rhythmic bladder contractions in urethane anesthetized guinea pigs after a intravenous dose of 0.3 mg/kg of the compound. Type of experiment: functional. The procedure, abridged: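 Urethane-anesthetized guinea pigs; saline (39 °C) infused stepwise (0.2 mL) into the bladder via a dome needle until rhythmic isovolumetric contractions appeared. Compound in DMSO (0.05 mL/100 g) given iv at 0.3 mg/kg. Shutdown time (interval between contractions, 30 min cutoff) reported as mean ± SE, compared with the vehicle group mean by Dunnett's test.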

In experiment [2] the test system is Cavia porcellus. The experiment in a line: In vivo inhibition of capsaicin-induced plasma extravasation in the trachea of guinea pigs after peroral administration. The conditions noted are these: po, read-out: ID50 (the source's name). Type of experiment: functional. In short, it runs like this: (§1)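 Male Hartley guinea pigs (n = 5–8) under pentobarbital 35 mg/kg ip. Compound given iv 5 min, or orally 60 min, before iv capsaicin (150 µg/kg) plus Evans blue (20 mg/kg) in ethanol-saline 3:7. After 10 min, animals were perfused with saline and the trachea weighed.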

Experiment [3] concerns Cavia porcellus. Put plainly: Effective dose that increased the bladder volume threshold of urethane anesthetized guinea pigs by 30%. Type of experiment: functional. The procedure, abridged:
(§2)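 Urethane-anesthetized guinea pigs; bladder volume threshold read before dosing (mean of last two stable trials as control) and again 10 min after iv injection. Compound in 80% DMSO, 0.1 mL/100 g body weight. Effect given as % rise in volume threshold over predrug value; ED30 is the dose raising threshold by 30%, with 6–12 animals per dose and 95% confidence limits.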

The target of a further experiment is Substance-P receptor (Homo sapiens, UniProt P25103). The experiment in a line: Tachykinin receptor 1 antagonistic activity as ability to inhibit [125I]BH-SP binding in human IM-9 cells (lymphoblast cells). Format: cell-based.
Chain of Substance-P receptor (P25103 whole entry): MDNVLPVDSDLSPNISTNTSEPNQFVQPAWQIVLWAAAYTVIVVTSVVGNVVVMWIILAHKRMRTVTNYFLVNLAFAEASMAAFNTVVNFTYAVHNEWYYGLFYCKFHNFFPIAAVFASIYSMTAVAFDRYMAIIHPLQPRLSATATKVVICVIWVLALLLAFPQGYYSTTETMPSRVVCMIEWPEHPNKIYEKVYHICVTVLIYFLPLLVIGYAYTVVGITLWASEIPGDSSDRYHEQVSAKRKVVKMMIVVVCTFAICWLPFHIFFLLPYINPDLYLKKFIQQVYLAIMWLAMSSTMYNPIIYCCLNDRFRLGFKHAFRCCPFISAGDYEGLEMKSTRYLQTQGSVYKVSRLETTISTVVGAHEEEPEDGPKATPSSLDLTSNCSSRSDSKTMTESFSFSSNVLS
Experiment [4] concerns Cavia porcellus. The experiment in a line: Inhibition of capsaicin-induced plasma extravasation in guinea pig trachea by peroral administration. Type of experiment: functional. Conditions: po, read-out: ID50 (the source's name). The procedure, abridged: as §1
Experiment [5] concerns Cavia porcellus. Put plainly: In vivo inhibition of capsaicin-induced plasma extravasation in the trachea of guinea pigs after intravenous administration. Format: functional. The procedure, abridged:
as §1

For experiment [6], the system named is Cavia porcellus. The experiment in a line: Increased bladder volume threshold in urethane anesthetized guinea pigs by 30%. Format: functional. In short, it runs like this:
as §2

As to `Cc1ccc(-c2c3n(c(=O)c4ncccc24)CCCCN(Cc2cc(C(F)(F)F)cc(C(F)(F)F)c2)C3=O)cc1` [7-(3,5-BIS-TRIFLUOROMETHYL-BENZYL)-5-P-TOLYL-8,9,10,11-TETRAHYDRO-7H-1,7,11A-TRIAZA-CYCLOOCTA[B]NAPHTHALENE-6,12-DIONE (ATROPISOMERIC MIX)], the Shutdown time with Cavia porcellus [1] (0.3 mg/kg) is 7.4 min and 19.2 min and 15.7 min. Moreover, the ED50 in the experiment with Cavia porcellus [2] stood at 0.019 mg/kg. The molecule also returned an ED30 in the experiment on Cavia porcellus [3] of 0.066 mg/kg.
For orientation: IC50 means the concentration that inhibits the measured activity by half. Higher therefore signals weaker potency. Consider `Cc1ccc(-c2c3n(c(=O)c4ncccc24)CCCN(Cc2cc(C(F)(F)F)cc(C(F)(F)F)c2)C3=O)cc1`, for which the Shutdown time in the experiment with Cavia porcellus [1] turned out to be 10.1 min. Further, the concentration for half-maximal inhibition (IC50) on Substance-P receptor stood at 0.85 nM. The molecule further came in with an ED30 with Cavia porcellus [3] of 0.37 mg/kg. Moreover, in the experiment with Cavia porcellus [4], the ED50 was determined as 0.073 mg/kg.
For `Cc1ccc(-c2c3n(c(=O)c4ncccc24)C[C@H](C)CN(Cc2cc(C(F)(F)F)cc(C(F)(F)F)c2)C3=O)cc1`, the Shutdown time with Cavia porcellus [1] is 5.9 min. Also, the IC50 at Substance-P receptor was 9.5 nM.
Take `Cc1ccc(-c2c3n(c(=O)c4ncccc24)CCN(Cc2cc(C(F)(F)F)cc(C(F)(F)F)c2)C3=O)cc1`: the concentration for half-maximal inhibition (IC50) on Substance-P receptor is 2.3 nM.
On to `Cc1ccc(-c2c3n(c(=O)c4ncccc24)CC[C@H](C)CN(Cc2cc(C(F)(F)F)cc(C(F)(F)F)c2)C3=O)cc1` (stereo in doubt; (aS,9S)-8b) [7-(3,5-BIS-TRIFLUOROMETHYL-BENZYL)-9-METHYL-5-P-TOLYL-8,9,10,11-TETRAHYDRO-7H-1,7,11A-TRIAZA-CYCLOOCTA[B]NAPHTHALENE-6,12-DIONE (ATROPISOMERIC MIX)], for which the Shutdown time with Cavia porcellus [1] is 6.7 min. In addition, the ED50 in the experiment on Cavia porcellus [5] (Cavia porcellus, Plasma, iv, read-out: ID50 (the source's name)) was above 0.3 mg/kg.
In the experiment on Cavia porcellus [1], `Cc1ccc(-c2c3n(c(=O)c4ncccc24)C[C@@H](C)CN(Cc2cc(C(F)(F)F)cc(C(F)(F)F)c2)C3=O)cc1` showed a Shutdown time of 17.9 min. The ED50 in the experiment with Cavia porcellus [2] was 0.033 mg/kg. In the experiment on Cavia porcellus [3], this molecule displayed an ED30 of 0.16 mg/kg.
As for `Cc1ccc(-c2c3n(c(=O)c4ncccc24)CCCCCN(Cc2cc(C(F)(F)F)cc(C(F)(F)F)c2)C3=O)cc1`, the Shutdown time in the experiment with Cavia porcellus [1] is 17.1 min. Moreover, the ED50 with Cavia porcellus [2] amounted to 0.04 mg/kg. Further, the IC50 at Substance-P receptor turned out to be 1.8 nM. In addition, the ED30 with Cavia porcellus [3] was 0.086 mg/kg.
Molecule `Cc1ccc(-c2c3n(c(=O)c4ncccc24)CC[C@@H](C)CN(Cc2cc(C(F)(F)F)cc(C(F)(F)F)c2)C3=O)cc1` (stereo in doubt; (aR,9R)-8b) returned a Shutdown time with Cavia porcellus [1] of 21.8 min. The ED50 with Cavia porcellus [2] is 0.033 mg/kg. This molecule also had an ID50 in the experiment on Cavia porcellus [5] of 0.0043 mg/kg. For the same molecule, in the experiment with Cavia porcellus [3], the ED30 worked out at 0.051 mg/kg.
Regarding `Cc1ccc(-c2c3n(c(=O)c4ncccc24)CC[C@@H](C)CN(Cc2cc(C(F)(F)F)cc(C(F)(F)F)c2)C3=O)cc1` (stereo in doubt; (aS,9R)-8b), in the experiment on Cavia porcellus [5], the ID50 was 0.026 mg/kg.
As for `Cc1ccc(-c2c(C(=O)N(C)Cc3cc(C(F)(F)F)cc(C(F)(F)F)c3)n(C)c(=O)c3ncccc23)cc1` [7-METHYL-8-OXO-5-P-TOLYL-7,8-DIHYDRO-[1,7]NAPHTHYRIDINE-6-CARBOXYLIC ACID (3,5-BIS-TRIFLUOROMETHYL-BENZYL)-METHYL-AMIDE (STRUCTURAL MIX)], the Shutdown time in the experiment with Cavia porcellus [1] (0.3 mg/kg) was 12.9 min [middle of 4 runs]. Besides, the ED50 in the experiment with Cavia porcellus [2] was found to be 0.11 mg/kg. For the same molecule, the ED30 in the experiment with Cavia porcellus [6] was found to be 0.1 mg/kg.
